The text below walks through data of ChEMBL document CHEMBL1123801, “Synthesis and antifungal activity of new 1-vinylimidazoles” (1987).

Common to all, as to type: functional
The subject of experiment [1] is Candida albicans. The experiment in a line: Minimum inhibitory concentration (MIC) against Candida albicans. In short, it runs like this:
(§1)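 Broth microdilution in Sabouraud's glucose broth. Final inocula 1×10^5 cells/mL for the yeast (C. albicans) and 1×10^5 conidia/mL for the mold (A. fumigatus) and the dermatophyte (T. asteroides). MIC read as the fungistatic end point. Lowest value of duplicated experiments.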

The test system of another experiment is Aspergillus fumigatus. The experiment in a line: Minimum inhibitory concentration (MIC) against Aspergillus fumigatus. In short, it runs like this: as §1
Another experiment deals with Trichophyton benhamiae. In words: Minimum inhibitory concentration against Trichophyton asteroides. Put shortly:
as §1

The test system of experiment [2] is Candida albicans. The experiment in a line: Inhibition of pseudomycelium formation of Candida albicans. As to conditions: read-out: MEC. Put shortly:
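C. albicans KE-2 (clinical isolate), final inoculum 1×10^6 yeast cells/mL in EMEM with 20% calf serum. Compounds serially diluted by the microtiter dilution system used for MICs. After incubation, wells Giemsa-stained (5% in phosphate buffer) and examined microscopically. MEC (μg/mL) = lowest concentration preventing typical pseudomycelium formation. Lowest value of duplicated experiments.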

In brackets after ≈: the same amount, converted by molar mass.

As usually defined, the MIC is the smallest concentration in the dilution series that meets the test's criterion for growth inhibition. Read a low MIC as inhibition by little substance.

For the compound `CC(C)COc1ccccc1/C(=C/CN(C)C)n1ccnc1`, the MIC with Candida albicans [1], in the experiment on Aspergillus fumigatus and against Trichophyton benhamiae was > 100 µg/mL throughout. Also, the minimal effective concentration in the experiment on Candida albicans [2] is 5 µg/mL.
In the case of `C=C(c1ccccc1OC(C)c1cccc(Cl)c1)n1ccnc1` (centres undefined), the minimal inhibitory concentration (MIC) was found to be 6.2 µg/mL (≈ 19.1 µM) against Candida albicans [1], 12.5 µg/mL (≈ 38.5 µM) against Aspergillus fumigatus and 0.4 µg/mL (≈ 1.23 µM) in the experiment with Trichophyton benhamiae.
For `C/C(CN(C)C)=C(/c1ccccc1OCC(C)C)n1ccnc1`, the minimum inhibitory concentration (MIC) against Candida albicans [1] was > 100 µg/mL; against Aspergillus fumigatus, > 100 µg/mL; against Trichophyton benhamiae, 25 µg/mL (≈ 79.8 µM). Also, the minimal effective concentration in the experiment with Candida albicans [2] was 1.25 µg/mL.
With `C=C(c1ccccc1NCc1ccc(Cl)cc1)n1ccnc1`, the MIC in the experiment with Candida albicans [1], against Aspergillus fumigatus and against Trichophyton benhamiae was > 100 µg/mL throughout.
Take `C=C(c1cc(Cl)ccc1OCCC(C)C)n1cncn1`: the values for the MIC against Candida albicans [1], in the experiment with Aspergillus fumigatus and against Trichophyton benhamiae were > 100 µg/mL, > 100 µg/mL and 0.8 µg/mL (≈ 2.74 µM), respectively. In addition, the minimal effective concentration in the experiment with Candida albicans [2] came out at 20 µg/mL.
For `CC=C(c1cc(Cl)ccc1OCc1ccc(Cl)cc1Cl)n1ccnc1`, the MIC with Candida albicans [1] amounted to 12.5 µg/mL (≈ 31.7 µM); against Aspergillus fumigatus, 0.4 µg/mL (≈ 1.02 µM); with Trichophyton benhamiae, 1.6 µg/mL (≈ 4.06 µM).
In the same order, the values of `CC(C)=C(c1ccccc1OCc1ccccc1)n1ccnc1` are 25 µg/mL (≈ 82.1 µM), 12.5 µg/mL (≈ 41.1 µM) and 1.6 µg/mL (≈ 5.26 µM).
In the same order, the values of `C=C(c1ccccc1OCc1ccc(Cl)cc1Cl)n1ccnc1` are 50 µg/mL (≈ 145 µM), 1.6 µg/mL (≈ 4.63 µM) and 0.1 µg/mL (≈ 0.29 µM).
In the same order, the values of `C=C(c1ccccc1OCc1ccsc1)n1ccnc1` are 50 µg/mL (≈ 177 µM), 3.1 µg/mL (≈ 11 µM) and 0.1 µg/mL (≈ 0.354 µM).
Take `C=C(c1ccccc1OCCOc1ccc(Cl)cc1)n1ccnc1`: the MIC with Candida albicans [1] was found to be 50 µg/mL (≈ 147 µM); in the experiment with Aspergillus fumigatus, 1.6 µg/mL (≈ 4.69 µM); with Trichophyton benhamiae, 0.1 µg/mL (≈ 0.293 µM).
Turning to `C=C(c1ccccc1OCCc1ccc(Cl)cc1Cl)n1ccnc1`, the values for the MIC in the experiment on Candida albicans [1], against Aspergillus fumigatus and against Trichophyton benhamiae were 25 µg/mL (≈ 69.6 µM), 0.4 µg/mL (≈ 1.11 µM) and 0.1 µg/mL (≈ 0.278 µM), respectively.
In the same order, the values of `C=C(c1ccccc1OCCCSc1ccc(Cl)cc1)n1ccnc1` are 25 µg/mL (≈ 67.4 µM), 3.1 µg/mL (≈ 8.36 µM) and 0.1 µg/mL (≈ 0.27 µM).
As to `C=C(c1ccccc1OCC(C)C)n1ccnc1`, the MIC with Candida albicans [1] was 100 µg/mL (≈ 413 µM); in the experiment with Aspergillus fumigatus it was 1.6 µg/mL (≈ 6.6 µM); in the experiment with Trichophyton benhamiae it was 0.1 µg/mL (≈ 0.413 µM). Further, the minimal effective concentration with Candida albicans [2] is 0.63 µg/mL.
As for `C=C(c1ccccc1OCc1ccc(C(C)C)cc1)n1ccnc1`, the MIC in the experiment on Candida albicans [1] worked out at 25 µg/mL (≈ 78.5 µM); in the experiment with Aspergillus fumigatus it was 3.1 µg/mL (≈ 9.74 µM); in the experiment on Trichophyton benhamiae, 3.1 µg/mL (≈ 9.74 µM).
As to `C=C(c1cc(Cl)ccc1OC(C)C)n1ccnc1`, the values for the MIC with Candida albicans [1], against Aspergillus fumigatus and with Trichophyton benhamiae were 50 µg/mL (≈ 190 µM), 0.8 µg/mL (≈ 3.04 µM) and 0.1 µg/mL (≈ 0.381 µM), respectively. Moreover, the minimal effective concentration in the experiment with Candida albicans [2] worked out at 5 µg/mL.
In the same order, the values of `CCC(CC)=C(c1cc(Cl)ccc1OCc1ccc(Cl)cc1)n1cncn1` are > 100 µg/mL, > 100 µg/mL, > 100 µg/mL and 20 µg/mL.
In the same order, the values of `CC(C)COc1ccc(Cl)cc1/C(=C\CN(C)C)n1cncn1` are > 100 µg/mL, > 100 µg/mL, 12.5 µg/mL (≈ 37.3 µM) and 0.31 µg/mL.
In the same order, the values of `CCCOc1ccccc1/C(=C\CN(C)C)n1ccnc1` are > 100 µg/mL, > 100 µg/mL, 12.5 µg/mL (≈ 43.8 µM) and 0.31 µg/mL.
Regarding `CC(C)COc1ccccc1/C(=C\CN1CCOCC1)n1ccnc1`, the MIC in the experiment with Candida albicans [1] is > 100 µg/mL; in the experiment on Aspergillus fumigatus, > 100 µg/mL; in the experiment with Trichophyton benhamiae, 6.3 µg/mL (≈ 18.5 µM). Also, the minimal effective concentration in the experiment on Candida albicans [2] is 2.5 µg/mL.
Turning to `CN(C)C/C=C(\c1ccccc1OCc1ccc(Cl)cc1)n1ccnc1`, the results for the MIC in the experiment on Candida albicans [1], against Aspergillus fumigatus and in the experiment on Trichophyton benhamiae were > 100 µg/mL, > 100 µg/mL and 1.6 µg/mL (≈ 4.35 µM), respectively. For the same compound, the minimal effective concentration in the experiment with Candida albicans [2] is 1.25 µg/mL.
For `C=C(c1ccccc1N(Cc1ccc(Cl)cc1)C(=O)C(F)(F)F)n1ccnc1`, the figures for the MIC against Candida albicans [1], against Aspergillus fumigatus and against Trichophyton benhamiae were 1.6 µg/mL (≈ 3.94 µM), 50 µg/mL (≈ 123 µM) and 1.6 µg/mL (≈ 3.94 µM), respectively. Besides, the minimal effective concentration with Candida albicans [2] was 20 µg/mL.
